According to ChEMBL document CHEMBL1123878, “Potential antitumor agents. 50. In vivo solid-tumor activity of derivatives of N-[2-(dimethylamino)ethyl]acridine-4-carboxamide” (J Med Chem, 1987):
Activity calls are given as the source filed them. The calls are words filed in the database; no cut-off is given here.

Experiments:
[1] = Lipophilicity index (Rm) (HPLC); assay type: physicochemical
P388 [2] = test: Percent increase in life span of P388 cells compared to non treated, tumor-bearing controls when treated at the optimal dose of 225 mg/kg/day; IA denotes inactive; assay type: functional, organism-based; conditions: Mus musculus
[3] = Base strength is expressed as pKa, determined in water at 25 degrees Centigrade by spectrophotometric method.; assay type: physicochemical
L1210 = test: Inhibition murine leukemia L1210 cell growth in culture; assay type: functional, cell-based; conditions: Mus musculus
In short: (§1)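 IC50 is the drug concentration, in nM, that inhibits growth of the cultured cell line by 50%.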

HCT-8 = test: Inhibition of human colon tumor (HCT-8) cell growth in culture; assay type: functional, cell-based; in short: as §1
P388 [4] = test: (§2) Percentage increase in life span of tumor bearing animals compared to non treated, tumor-bearing controls when treated at the optimal dose of 100 mg/kg/day intraperitoneally; assay type: functional; conditions: Mus musculus, P388, ip; route intraperitoneal
[5] = test system: Lewis lung carcinoma cell line; test: as §2; assay type: functional; conditions: Mus musculus, ip, route intraperitoneal
[6] = Selectivity ratio of IC50 of HCT to IC50 of L1210 cell lines; assay type: functional
P388 [7] = test: (§3) Percentage increase in life span of tumor bearing animals compared to non treated, tumor-bearing controls when treated at the optimal dose of 150 mg/kg/day intraperitoneally; assay type: functional; conditions: Mus musculus, P388, ip; route intraperitoneal
[8] = test system: Lewis lung carcinoma cell line; test: as §3; assay type: functional; conditions: Mus musculus, ip, route intraperitoneal
P388 [9] = test: (§4) Percentage increase in life span of compound-treated, tumor bearing animals compared to non treated, tumor-bearing controls when treated at the optimal dose of 100 mg/kg; assay type: functional; conditions: Mus musculus
[10] = test system: Lewis lung carcinoma cell line; test: as §4; assay type: functional; conditions: Mus musculus
[11] = test system: Lewis lung carcinoma cell line; test: Percentage increase in life span of tumor bearing animals compared to non treated, tumor-bearing controls when treated at the optimal dose of 20 mg/kg/day ip (LL); assay type: functional, organism-based; conditions: Mus musculus
P388 [12] = test: Percentage increase in life span of tumor bearing animals compared to non treated, tumor-bearing controls when treated at the optimal dose of 13.3 mg/kg/day ip (P388); assay type: functional; conditions: Mus musculus, route intraperitoneal
Nucleic Acid [13] = test: Binding constant to poly(dG-dC)DNA by ethidium bromide displacement; assay type: nucleic-acid assay
In short: (§5)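 Association constants derived from the drug concentration displacing 50% of bound ethidium from the polynucleotide, assuming competitive binding of drug and ethidium to DNA.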

P388 [14] = test: Percent increase in life span of P388 tumor bearing animals compared to non treated, tumor-bearing controls when treated at the optimal dose of 150 mg/kg/day; IA denotes inactive; assay type: functional, organism-based; conditions: Mus musculus
Nucleic Acid [15] = test: Binding constant to poly(dA-dT)DNA by ethidium bromide displacement; assay type: nucleic-acid assay; in short: as §5
P388 [16] = test: (§6) Percentage increase in life span of tumor bearing animals compared to non treated, tumor-bearing controls when treated at the optimal dose of 65 mg/kg/day intraperitoneally; IA denotes inactive; assay type: functional, organism-based; conditions: Mus musculus
In short: (§7)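 Drug was given ip in 0.1 mL 30% v/v ethanol/water. For P388, 10^6 cells were inoculated ip and dosing was on days 1, 5 and 9, with >20% significant. For Lewis lung, 10^6 cells were inoculated iv and dosing was on days 5, 9 and 13, with >40% significant. The read-out is % lifespan increase over untreated controls.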

[17] = test system: Lewis lung carcinoma cell line; test: as §6; assay type: functional, organism-based; conditions: Mus musculus; in short: as §7
P388 [18] = test: Percentage increase in life span of tumor bearing animals compared to non treated, tumor-bearing controls when treated at the optimal dose of 13.3 mg/kg/day intraperitoneally; assay type: functional; conditions: Mus musculus, P388, ip; route intraperitoneal
[19] = test system: Lewis lung carcinoma cell line; test: Percentage increase in life span of tumor bearing animals compared to non treated, tumor-bearing controls when administered intraperitoneally; IA denotes inactive; assay type: functional; conditions: Mus musculus; in short: as §7
P388 [20] = test: Percentage increase in life span of tumor bearing animals compared to non treated, tumor-bearing controls when treated at the optimal dose of 4.5 mg/kg/day intraperitoneally; assay type: functional; conditions: Mus musculus, P388, ip; route intraperitoneal
[21] = test system: Lewis lung carcinoma cell line; test: Percentage increase in life span of tumor bearing animals compared to non treated, tumor-bearing controls when treated at the optimal dose of 4.5 mg/kg/day intraperitoneally; IA denotes inactive; assay type: functional, organism-based; conditions: Mus musculus; in short: as §7
[22] = test system: Lewis lung carcinoma cell line; test: Percentage increase in life span of tumor bearing animals compared to non treated, tumor-bearing controls when treated at the optimal dose of 65 mg/kg/day intraperitoneally; assay type: functional; conditions: Mus musculus, ip, route intraperitoneal
P388 [23] = test: (§8) Percentage increase in life span of tumor bearing animals compared to non treated, tumor-bearing controls when treated at the optimal dose of 30 mg/kg/day intraperitoneally; assay type: functional; conditions: Mus musculus, P388, ip; route intraperitoneal
[24] = test system: Lewis lung carcinoma cell line; test: as §8; assay type: functional; conditions: Mus musculus, ip, route intraperitoneal

Row | SMILES | Rm [1] | pKa [3] | IC50 (L1210) | IC50 (HCT-8) | ILS at 100 mg/kg/day [5] | Ratio [6] | other results
1 | CN(C)CCNC(=O)c1ccc2nc3ccccc3cc2c1.Cl.Cl | -0.57 | 4.37 | 9300 nM |  |  |  | ILS (P388 [2]): inactive
2 | CN(C)CCNC(=O)c1cccc2cc3cc(Cl)ccc3nc12.Cl.Cl | -0.03 |  | 250 nM | 610 nM | 94% | 2.4 | ILS at 100 mg/kg/day (P388 [4]): 106%
3 | CCN(CC)CCNC(=O)c1cccc2cc3ccccc3nc12.Cl.Cl | 0.17 |  | 630 nM |  |  |  | ILS at 150 mg/kg/day (P388 [7]): 61%; ILS at 150 mg/kg/day [8]: 62%
4 | Cc1ccc2cc3cccc(C(=O)NCCN(C)C)c3nc2c1.Cl.Cl | -0.1 |  | 121 nM | 658 nM |  | 5.4 Ratio | ILS at 100 mg/kg (P388 [9]): 82%; ILS at 100 mg/kg [10]: 106%
5 | COc1ccc2cc3cccc(C(=O)NCCN(C)C)c3nc2c1.Cl.Cl | -0.47 | 4.59 | 210 nM | 470 nM | 85% | 2.2 | 
6 | COc1cc(C(=O)NCCN(C)C)c2nc3ccccc3cc2c1.Cl.Cl | -0.13 | 3.34 | 30 nM | 720 nM | 105% | 24 | ILS at 100 mg/kg/day (P388 [4]): 99%
7 | Cl.Cl.O=C(NCCNCCO)c1cccc2cc3ccccc3nc12 | -0.22 |  | 240 nM | 1800 nM |  | 7.5 | ILS [11]: inactive; ILS at 13.3 mg/kg/day (P388 [12]): 22%
8 | CN(C)CCCCNC(=O)c1cccc2cc3ccccc3nc12.Cl | 0.01 |  | 160 nM | 930 nM | 100% | 5.8 | ILS at 100 mg/kg/day (P388 [4]): 143%
9 | CN(C)CCNC(=O)c1cccc2nc3ccccc3cc12.Cl.Cl | -0.56 | 4.24 | 17900 nM |  |  |  | Log K (Nucleic Acid [13]): 7.7; ILS (P388 [14]): inactive; Log K (Nucleic Acid [15]): 6.87
10 | CNCCNC(=O)c1cccc2cc3ccccc3nc12.Cl.Cl | -0.27 |  | 240 nM | 620 nM |  | 2.6 | ILS (P388 [16]): inactive; ILS [17]: inactive
11 | Cl.Cl.NCCNC(=O)c1cccc2cc3ccccc3nc12 | -0.28 |  | 275 nM | 1600 nM |  | 5.8 | ILS at 13.3 mg/kg/day (P388 [18]): 24%; ILS [19]: inactive
12 | CN(C)CCNC(=O)c1cccc2c(N)c3ccccc3nc12 | -1.11 |  |  | 55 nM |  | 3.7 | ILS at 4.5 mg/kg/day (P388 [20]): 98%; ILS [21]: inactive
13 | CN(C)CCNC(=O)c1cccc2cc3ccc(Cl)cc3nc12.Cl | -0.06 |  | 6.4 nM | 350 nM |  | 54 | ILS at 65 mg/kg/day [22]: 91%
14 | COc1cccc2nc3c(C(=O)NCCN(C)C)cccc3cc12.Cl | -0.12 | 3.82 | 58 nM | 520 nM | 66% | 9 | ILS at 100 mg/kg/day (P388 [4]): 128%
15 | CN(C)CCCNC(=O)c1cccc2cc3ccccc3nc12.Cl.Cl | -0.1 |  | 370 nM | 2900 nM |  | 7.8 | ILS at 150 mg/kg/day (P388 [7]): 118%; ILS at 150 mg/kg/day [8]: 84%
16 | Cc1cccc2cc3cccc(C(=O)NCCN(C)C)c3nc12.Cl.Cl | -0.17 |  | 4.3 nM | 54 nM |  | 12.6 | ILS at 30 mg/kg/day (P388 [23]): 87%; ILS at 30 mg/kg/day [24]: 120%
